GRIN3A LBD mod = NR3A (human) ligand-binding domain modulation | NR3A LBD differential scanning fluorimetry, Tm shift; 0% = protein alone, 100% = glycine-bound protein | Tm shift relative to glycine control, % at 25 µM | hit rate 2.5% among 340,000;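 active = melting temperature shift of at least 10% of the positive control shift, at one fixed dose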
CHOP inhibitor = CHOP inhibition in unfolded protein response; CHO-K1 CHOP-promoter luciferase, tunicamycin-induced, 15-18 h; inhibition, % at 10 µM; hit rate 3.8% among 220,000;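 active = compounds that reduced the stress-induced luciferase reporter signal by more than about 70% of percent inhibition, limit read from the data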;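 also: 0% = tunicamycin plus vehicle and 100% = wells without tunicamycin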
PREPL inhibitor = human PREPL enzyme inhibition. recombinant PREPL, fluorescence polarization activity-based probe. inhibition, % at 5.96 µM. hit rate 0.68% among 320,000. AID 2751; in the data active = inhibition above about 43%;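 also: 0% = enzyme with DMSO and 100% = wells lacking enzyme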
Target sequence (Q4J6C6 whole entry, looked up): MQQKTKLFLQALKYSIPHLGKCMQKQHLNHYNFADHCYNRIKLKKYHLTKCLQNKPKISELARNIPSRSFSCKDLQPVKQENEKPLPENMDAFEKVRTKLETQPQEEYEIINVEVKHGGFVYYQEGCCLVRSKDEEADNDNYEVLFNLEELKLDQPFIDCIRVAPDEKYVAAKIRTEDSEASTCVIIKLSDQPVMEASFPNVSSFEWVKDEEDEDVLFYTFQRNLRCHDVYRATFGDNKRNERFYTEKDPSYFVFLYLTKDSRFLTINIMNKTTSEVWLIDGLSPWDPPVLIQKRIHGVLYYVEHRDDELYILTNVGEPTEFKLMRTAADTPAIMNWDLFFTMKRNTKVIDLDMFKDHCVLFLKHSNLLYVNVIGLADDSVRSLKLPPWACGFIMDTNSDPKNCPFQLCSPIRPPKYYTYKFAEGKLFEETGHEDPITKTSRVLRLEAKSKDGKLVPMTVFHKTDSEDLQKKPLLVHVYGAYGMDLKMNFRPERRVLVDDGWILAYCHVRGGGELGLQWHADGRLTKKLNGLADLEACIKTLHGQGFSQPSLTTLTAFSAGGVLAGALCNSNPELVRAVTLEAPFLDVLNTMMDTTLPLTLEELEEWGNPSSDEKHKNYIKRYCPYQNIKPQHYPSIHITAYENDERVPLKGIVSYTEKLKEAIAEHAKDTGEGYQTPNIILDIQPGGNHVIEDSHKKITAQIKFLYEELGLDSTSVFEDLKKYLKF
T cruzi repl = T. cruzi replication inhibition; hit rate 1.4% among 300,000; T. cruzi beta-gal in NIH3T3, luminescence, 90 h; inhibition, % (test concentration not listed);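 active = mean inhibition across valid replicates above about 55%, limit read from the data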;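 also: signal also drops with host cell toxicity which is not excluded here; 0% = plate median of DMSO wells and 100% = zero luminescence signal; higher percent means less beta-gal luminescence so fewer parasites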
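System: mouse NIH/3T3 fibroblasts infected with β-gal-expressing T. cruzi Tulahuen C4 / Input: NIH/3T3 cells, 5,000 per well / Buffer or medium: Low-serum DMEM with 2% FBS / Probe or stimulus: 5000 reporter trypomastigotes per well / Schedule: ≥90 h infection period, 3 h prior cell attachment / Measured by: GalScreen luminescence, 60 min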
Beta cell apopt = beta cell apoptosis inhibition; INS-1E cytokine-induced death, ATP luminescence, 48 h; percent of positive-control rescue, neutral wells zero; protection from apoptosis, % (concentration not given with the values); hit rate 0.8% among 300,000; AID 435005;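 active = Every replicate reaches about 75%, or at least half do and their mean reaches it too, limit read from the data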;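 also: 0% = cytokine-treated negative control wells and 100% = positive control rescue; higher means more ATP so stronger rescue from cytokine killing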
CSC inhib = blocks cancer stem cells; cancer stem cell-like cells viability, luminescence; inhibition, % at 7.5 µM; hit rate 1.1% among 300,000; in the data active = inhibition above about 75%; tested in HMLE shEcad cells
* hit, by the source's call; x = no result shown. This is a sample that favours compounds with a hit; in the whole collection about 6.7% have one here.

SMILES	GRIN3A LBD mod	CHOP inhibitor	PREPL inhibitor	T cruzi repl	Beta cell apopt	CSC inhib
COc1cccc(/C=N/Nc2nccnc2Cl)c1O	-1	74*	x	34	x	x
Cc1cc(C)c(NC(=O)CCCN2CCN(C)CC2)c(C)c1	2	5	-6	2	2	-2
O=C(Nc1cccc(-c2nc3ncccc3o2)c1)c1ccccc1	-1	22	-6	60*	10	-10
O=C(CSc1nnc(CCCO)n1-c1ccccc1)Nc1nccs1	0	85*	-3	6	-3	-10
FC(F)(F)c1nnc2c(Sc3ccc(Cl)cc3)nc3ccccc3n12	-3	71*	-2	46	3	49
O=C(CN1CCCCCC1)Nc1ccccc1Oc1ccccc1	2	-20	5	6	2	80*
CC(C)c1ccc(NC(=O)c2snc3ccc(Cl)cc23)cc1	10*	79*	-1	23	-5	80*
CCCCCc1cc(=O)oc2c(C(CCN3CCCC(C)C3)c3cc(OC)c(OC)c(OC)c3)c(OC)cc(OC)c12 (centres undefined)	-21	93*	4	50	110*	102*
CSc1ncccc1C(=O)Nc1nc2ccc(Oc3ccccc3)cc2s1	7	48	3	-7	9	78*
Nc1nc(Cl)nc2ncn(Cc3ccccc3)c12	1	x	15	3	x	-4
Cc1ccc(S(=O)(=O)Nc2ccc3c(c2)CC(=O)N([C@H](C)CO)C[C@@H](C)[C@H](CN(C)Cc2ccc(-c4ccccc4)cc2)O3)cc1	-9	x	-57	x	-9	109*
C=CCNC(=O)c1c(CSc2ccc(F)cc2)noc1C(=O)NCCC	2	x	3	-12	4	0
Cc1ccc(N=c2c([N+](=O)[O-])nn(-c3ccc4c(c3)OCCO4)n2O)c(Cl)c1	x	66	3	75*	0	-4
O=C(N/N=C/c1ccc2c(c1)OCO2)C(=O)Nc1ccc2ccccc2c1	x	-13	18	-15	-3	0
COc1ccc(Cl)cc1C(=O)NNC(=S)NC(=O)c1cc(-c2ccccc2)nc2ccccc12	6	28	9	0	9	-6
CCCCCC(=O)Nc1cccc(C2=NOC3(C2)C[C@H](C(N)=O)N(C(=O)CCCCC)C3)c1 (some centres undefined)	2	-10	11	46	1	-5
CSc1ccc(/C=N/NC(=O)c2ccc(C)c(C)c2)cc1	-3	-18	0	0	3	31
Cc1ccc(S(=O)(=O)N2CCN(C(=O)CSCc3ccc(C(C)C)cc3)CC2)cc1	0	x	22	x	7	11
CCOC(=O)c1[nH]c(COC(=O)c2ccccc2NC(=O)c2ccco2)c(C(=O)OCC)c1C	-4	81*	-11	22	6	2
CCC(CC)NC(=O)CSc1ccc(S(=O)(=O)N2CCCCC2)cn1	0	x	x	x	x	x
COc1ccc(N=C2NC(=O)/C(=C/C=C/c3ccccc3)S2)cc1	14*	77*	1	-1	-3	5
O=c1c2cc(Cl)ccc2[nH]c(=S)n1Cc1cccs1	19*	97*	12	4	6	29
COc1ccc(C(CCN(Cc2ccc(OC)c(OC)c2)C(C)=O)C(C)C)cc1 (centres undefined)	2	x	x	1	1	-12
CC[n+]1c(/C=C/C=C/N(C(C)=O)c2ccccc2)sc2cc(OC)ccc21	1	0	-164	x	49	67
COc1cc(Nc2ccc(S(N)(=O)=O)cc2)c([N+](=O)[O-])nc1[N+](=O)[O-]	0	x	2	7	-3	-21
SMILES	GRIN3A LBD mod	CHOP inhibitor	PREPL inhibitor	T cruzi repl	Beta cell apopt	CSC inhib
CC(=O)Nc1ccc(SCCCC(=O)c2ccccc2)cc1	1	x	2	-3	6	11
CC(C)Cc1nc2ccccc2[nH]1	-2	-1	9	-7	-8	-9
CN(C)Cc1c(C(=O)N/N=C/c2cccnc2)nnn1-c1nonc1N	-1	x	13	2	-4	-12
CC1(C)CN(c2cccc(Br)c2)C1=O	2	-9	2	6	0	x
CC(C)N(Cc1ccccc1)C(=O)CN1c2cccc3cccc(c23)S1(=O)=O	2	x	-18	x	-9	-9
COc1cc(/C=C2\SC(=O)N(CCN)C2=O)ccc1OS(=O)(=O)c1cc(C)ccc1C	-16	93*	x	47	x	x
CCCCN(C(=O)CSCc1c(C)noc1C)c1c(N)n(CCCC)c(=O)[nH]c1=O	-1	x	-6	-7	x	-2
CCOC(=O)Cc1ccc(NC(=O)c2ccc(C(C)(C)C)cc2)cc1	-4	86*	-8	21	6	47
CC1CCCC(C)N1C(=O)COc1ccc([N+](=O)[O-])cc1Cl (centres undefined)	0	0	0	-2	0	-8
COc1cccc(Nc2ncnc3nc[nH]c23)c1	0	35	-2	-19	-10	-5
O=C(CCCOC(=O)c1ccc(O)cc1O)c1ccc(Br)cc1	10*	x	x	x	x	x
COCCCNc1nc2c(c(=O)n(Cc3ccc(F)cc3)c(=O)n2C)n1C	0	x	6	-11	-1	-4
COc1ccccc1C(=O)NCC(=O)OCC(=O)N(CC(C)C)c1c(N)n(Cc2ccccc2)c(=O)[nH]c1=O	-2	x	14	-15	-3	-4
O=[N+]([O-])c1ccc(N/N=C/c2ccccc2O)cc1	38*	x	41	-3	16	62
Cc1ccc(OCC(=O)OCC(=O)c2cccc([N+](=O)[O-])c2)cc1C	4	x	10	-3	-2	12
Cc1csc(NC(=O)CCc2c(C)nc3cc(-c4ccc(Cl)cc4)nn3c2C)n1	2	88*	-47	x	9	29
CNC(=S)N/N=C/c1cn(CCOc2cccc(OC)c2)c2ccccc12	-5	18	40	36	10	49
CCOc1ccc(NC(=O)CCC(=O)NNC(=O)Nc2ccc(Cl)cc2)cc1	12*	-5	11	-1	x	6
COc1ccc(S(=O)(=O)N2CCC(c3cc(-c4cccc5ccccc45)n[nH]3)CC2)cc1	-2	84*	12	51	49	20
CCOC(=O)c1c(-c2ccc(C)o2)csc1NC(=S)NC(=O)c1cccs1	18*	-22	-18	37	32	56
CCCCCCC(=O)N1C/C=C\C(c2ccc(OC)cc2)N(Cc2ccc(F)cc2)C(=O)C1 (centres undefined)	0	58	14	-7	-4	2
COC(=O)[C@@H](NC(=O)N1CCN(c2cccc(C(F)(F)F)c2)CC1)C(C)C	-1	10	11	1	-2	-6
CCc1ccc([C@@H]2CC=C(C(=O)O)[C@H](c3ccc(C)cc3)N2S(=O)(=O)c2ccc(C)cc2)cc1	-2	x	15	x	x	x
Cc1c(Cl)cccc1NC(=O)CC1Oc2ccccc2NC1=O (centres undefined)	2	x	0	-9	6	-5
COCCNC(=O)NC1(C(F)(F)F)Oc2ccc(Cl)cc2O1 (centres undefined)	-1	-46	17	-1	-2	75*
COc1ccc(-c2csc(N3N=C(C)C(C)C3=O)n2)cc1 (centres undefined)	-1	-33	1	0	9	-7
O=C(N/N=C/c1ccccn1)c1cccc(S(=O)(=O)Nc2ccccc2Cl)c1	-1	22	-2	-13	-4	-1

Source: PubChem (several laboratories)
